Test results reported in ChEMBL document CHEMBL1932971, “Synthesis of uriedo and thiouriedo derivatives of peptide conjugated heterocycles - A new class of promising antimicrobials” (2012).
In brackets after ≈: the same amount, converted by molar mass. Numbered stars: 1 amine (or outer) side, 2 acyl side, 3 side chain; on linkers, the order of the positions; unused ones are H or OH. Peptide text beside a SMILES is read from it. * marks the point of attachment. Piperazinyl(4-(2,3-Cl2Ph)) = Clc1cccc(N2CCN(*)CC2)c1Cl; Thiocarbamoyl(N-4-ClPh) = S=C(Nc1ccc(Cl)cc1)*; Thiocarbamoyl(4-MeOPh) = COc1ccc(NC(=S)*)cc1; Thiocarbamoyl(N-2-FPh) = Fc1ccccc1NC(=S)*; NH(4-Cl-phenyl) = Clc1ccc(N*)cc1; X1 = Fc1ccc2c(C3CCN(*)CC3)noc2c1; NH(2-F-phenyl) = Fc1ccccc1N*; CO = O=C([*:1])[*:2]; OcHex = C1CCC(O*)CC1

How the values were obtained:
Type in all cases: functional
[1] = test system: Fusarium oxysporum; assay: Antifungal activity against Fusarium oxysporum at 30 ug/ml after 72 hrs by agar well diffusion method; details: read-out: DIZ
In short: (§1)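 Fungal well diffusion. Inocula were subcultured in nutrient broth for one day, then spread on solidified medium. Compounds were made as a 1 mg/mL DMSO stock and diluted to 30 µg/mL final. Each 6 mm well got 0.1 mL. Controls were bavistin (reference) and DMSO (negative). Plates stood for 3 days at room temperature. Inhibition zone was measured in mm as the mean of three determinations.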

[2] = test system: Klebsiella pneumoniae; assay: Antibacterial activity against Klebsiella pneumoniae at 30 ug/ml after 24 hrs by agar well diffusion method; details: read-out: DIZ
In short: (§2)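 Agar well diffusion. Inocula were grown in nutrient broth at 37 °C for 24 h, then subcultured in nutrient broth at room temperature. Compounds were made as a 1 mg/mL DMSO stock and diluted to 30 µg/mL final. Nutrient agar plates were spread-inoculated and 6 mm wells each got 0.1 mL. Controls were amoxicillin (reference) and DMSO (negative). Incubation was 24 h at 37 °C. Inhibition zone was measured in mm as the mean of three determinations.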

[3] = test system: Xanthomonas oryzae; assay: Antibacterial activity against Xanthomonas oryzae at 30 ug/ml after 24 hrs by agar well diffusion method; details: read-out: DIZ
[4] = test system: Fusarium oxysporum; assay: Antifungal activity against Fusarium oxysporum after 72 hrs by microdilution method
[5] = test system: Escherichia coli; assay: Antibacterial activity against Escherichia coli at 30 ug/ml after 24 hrs by agar well diffusion method; details: read-out: DIZ; in short: as §2
[6] = test system: Aspergillus flavus; assay: Antifungal activity against Aspergillus flavus at 30 ug/ml after 72 hrs by agar well diffusion method; details: read-out: DIZ; in short: as §1
[7] = test system: Aspergillus flavus; assay: Antifungal activity against Aspergillus flavus after 72 hrs by microdilution method
[8] = test system: Aspergillus niger; assay: Ratio of bavistin MIC to compound MIC for Aspergillus niger after 72 hrs by microdilution method
[9] = test system: Aspergillus niger; assay: Antifungal activity against Aspergillus niger after 72 hrs by microdilution method
[10] = test system: Staphylococcus aureus; assay: Antibacterial activity against coagulase-positive Staphylococcus aureus at 30 ug/ml after 24 hrs by agar well diffusion method; details: read-out: DIZ; in short: as §2
[11] = test system: Aspergillus niger; assay: Antifungal activity against Aspergillus niger at 30 ug/ml after 72 hrs by agar well diffusion method; details: read-out: DIZ; in short: as §1
[12] = test system: Fusarium oxysporum; assay: Ratio of bavistin MIC to compound MIC for Fusarium oxysporum after 72 hrs by microdilution method
[13] = test system: Aspergillus flavus; assay: Ratio of bavistin MIC to compound MIC for Aspergillus flavus after 72 hrs by microdilution method
[14] = test system: Escherichia coli; assay: Antibacterial activity against Escherichia coli after 24 hrs by microdilution method
[15] = test system: Staphylococcus aureus; assay: Antibacterial activity against coagulase-positive Staphylococcus aureus after 24 hrs by microdilution method
[16] = test system: Xanthomonas oryzae; assay: Antibacterial activity against Xanthomonas oryzae after 24 hrs by microdilution method
[17] = test system: Klebsiella pneumoniae; assay: Antibacterial activity against Klebsiella pneumoniae after 24 hrs by microdilution method

Structure (SMILES)	zone of inhibition at 30 µg/mL [1] [mm]	zone of inhibition at 30 µg/mL [2] [mm]	zone of inhibition at 30 µg/mL [3] [mm]	MIC [4] [µg/mL]	zone of inhibition at 30 µg/mL [5] [mm]	zone of inhibition at 30 µg/mL [6] [mm]	MIC [7] [µg/mL]	Ratio [8]	MIC [9] [µg/mL]	zone of inhibition at 30 µg/mL [10] [mm]	zone of inhibition at 30 µg/mL [11] [mm]	Ratio [12]	Ratio [13]	MIC [14] [µg/mL]	MIC [15] [µg/mL]	MIC [16] [µg/mL]	MIC [17] [µg/mL]
CC(C)[C@H](NC(=O)CNC(=O)[C@@H]1CCCN1C(=O)[C@H](Cc1ccccc1)NC(=O)CNC(=O)[C@H](CCC(=O)OC1CCCCC1)NC(=O)CNC(=O)Nc1ccccc1F)C(=O)NCC(=O)N[C@H](C(=O)N1CCC[C@H]1C(=O)NCC(=O)N[C@H](C(=O)NCC(=O)N[C@@H](Cc1ccccc1)C(=O)N1CCC[C@H]1C(=O)NCC(=O)N[C@@H](Cc1ccccc1)C(=O)NCC(=O)N[C@@H](Cc1ccccc1)C(=O)N1CCC[C@H]1C(=O)NCC(=O)N[C@H](C(=O)NCC(=O)N[C@H](C(=O)N1CCC[C@H]1C(=O)NCC(=O)N[C@H](C(=O)NCC(=O)N[C@@H](Cc1ccccc1)C(=O)N1CCC[C@H]1C(=O)N1CCN(c2cccc(Cl)c2Cl)CC1)C(C)C)C(C)C)C(C)C)C(C)C)C(C)C ({NH(2-F-phenyl)-CO}-GE(OcHex)GFPGVGVPGVGFPGFGFPGVGVPGVGFP-{Piperazinyl(4-(2,3-Cl2Ph))})	43	21	19	2 (≈ 0.629 µM)	22	42	1.75 (≈ 0.551 µM)	10	2 (≈ 0.629 µM)	20	48	10	10	–	–	–	–
COc1ccc(NC(=S)NCC(=O)N[C@@H](CCC(=O)OC2CCCCC2)C(=O)NCC(=O)N[C@@H](Cc2ccccc2)C(=O)N2CCC[C@H]2C(=O)NCC(=O)N[C@H](C(=O)NCC(=O)N[C@H](C(=O)N2CCC[C@H]2C(=O)NCC(=O)N[C@H](C(=O)NCC(=O)N[C@H](C(=O)N2CCC[C@H]2C(=O)NCC(=O)N[C@H](C(=O)NCC(=O)N[C@H](C(=O)N2CCC[C@H]2C(=O)NCC(=O)N[C@@H](Cc2ccccc2)C(=O)NCC(=O)N[C@@H](Cc2ccccc2)C(=O)N2CCC[C@H]2C(=O)NCC(=O)N[C@@H](Cc2ccccc2)C(=O)NCC(=O)N[C@@H](Cc2ccccc2)C(=O)N2CCC[C@H]2C(=O)N2CCC(c3noc4cc(F)ccc34)CC2)C(C)C)C(C)C)C(C)C)C(C)C)C(C)C)C(C)C)cc1 ({Thiocarbamoyl(4-MeOPh)}-GE(OcHex)GFPGVGVPGVGVPGVGVPGFGFPGFGFP-X1)	39	16	14	2 (≈ 0.626 µM)	17	38	2 (≈ 0.626 µM)	10	2 (≈ 0.626 µM)	15	43	10	10	–	–	–	–
CC(C)[C@H](NC(=O)CNC(=O)[C@@H]1CCCN1C(=O)[C@H](Cc1ccccc1)NC(=O)CNC(=O)[C@H](CCC(=O)OC1CCCCC1)NC(=O)CNC(=S)Nc1ccc(Cl)cc1)C(=O)NCC(=O)N[C@H](C(=O)N1CCC[C@H]1C(=O)NCC(=O)N[C@H](C(=O)NCC(=O)N[C@@H](Cc1ccccc1)C(=O)N1CCC[C@H]1C(=O)NCC(=O)N[C@@H](Cc1ccccc1)C(=O)NCC(=O)N[C@@H](Cc1ccccc1)C(=O)N1CCC[C@H]1C(=O)NCC(=O)N[C@H](C(=O)NCC(=O)N[C@H](C(=O)N1CCC[C@H]1C(=O)NCC(=O)N[C@H](C(=O)NCC(=O)N[C@@H](Cc1ccccc1)C(=O)N1CCC[C@H]1C(=O)N1CCN(c2cccc(Cl)c2Cl)CC1)C(C)C)C(C)C)C(C)C)C(C)C)C(C)C ({Thiocarbamoyl(N-4-ClPh)}-GE(OcHex)GFPGVGVPGVGFPGFGFPGVGVPGVGFP-{Piperazinyl(4-(2,3-Cl2Ph))})	40	18	16	3 (≈ 0.935 µM)	19	39	2.5 (≈ 0.779 µM)	10	2.5 (≈ 0.779 µM)	16	44	10	10	–	–	–	–
O=C(CNC(=O)Nc1ccc(Cl)cc1)N[C@@H](Cc1ccccc1)C(=O)NCC(=O)N[C@@H](Cc1ccccc1)C(=O)N1CCC[C@H]1C(=O)N1CCC(c2noc3cc(F)ccc23)CC1 ({NH(4-Cl-phenyl)-CO}-GFGFP-X1)	35	33	35	6 (≈ 6.82 µM)	34	31	6.25 (≈ 7.11 µM)	–	4.75 (≈ 5.4 µM)	31	38	–	–	6.25 (≈ 7.11 µM)	6 (≈ 6.82 µM)	6.5 (≈ 7.39 µM)	4.75 (≈ 5.4 µM)
CC(C)[C@H](NC(=O)CNC(=S)Nc1ccc(Cl)cc1)C(=O)NCC(=O)N[C@H](C(=O)N1CCC[C@H]1C(=O)N1CCC(c2noc3cc(F)ccc23)CC1)C(C)C ({Thiocarbamoyl(N-4-ClPh)}-GVGVP-X1)	31	30	32	8 (≈ 10 µM)	31	30	6.75 (≈ 8.44 µM)	–	6 (≈ 7.51 µM)	28	34	–	–	8.75 (≈ 10.9 µM)	8 (≈ 10 µM)	8 (≈ 10 µM)	6.5 (≈ 8.13 µM)
CC[C@H](C)[C@H](NC(=O)CNC(=O)CNC(=O)Nc1ccccc1F)C(=O)N1CCC[C@H]1C(=O)N1CCN(c2cccc(Cl)c2Cl)CC1 ({NH(2-F-phenyl)-CO}-GGIP-{Piperazinyl(4-(2,3-Cl2Ph))})	30	23	26	15 (≈ 21.7 µM)	29	28	14 (≈ 20.2 µM)	–	11 (≈ 15.9 µM)	24	32	–	–	13 (≈ 18.8 µM)	12 (≈ 17.3 µM)	10 (≈ 14.4 µM)	10 (≈ 14.4 µM)
O=C(CNC(=O)Nc1ccccc1F)NCC(=O)N[C@@H](Cc1ccccc1)C(=O)N1CCC[C@H]1C(=O)N1CCC(c2noc3cc(F)ccc23)CC1 ({NH(2-F-phenyl)-CO}-GGFP-X1)	31	27	29	14 (≈ 19.6 µM)	31	29	13 (≈ 18.2 µM)	–	9 (≈ 12.6 µM)	25	34	–	–	12 (≈ 16.8 µM)	11 (≈ 15.4 µM)	9 (≈ 12.6 µM)	9 (≈ 12.6 µM)
O=C(CNC(=S)Nc1ccccc1F)NCC(=O)N[C@@H](Cc1ccccc1)C(=O)N1CCC[C@H]1C(=O)N1CCC(c2noc3cc(F)ccc23)CC1 ({Thiocarbamoyl(N-2-FPh)}-GGFP-X1)	32	28	30	13.2 (≈ 18.1 µM)	32	30	12.2 (≈ 16.7 µM)	–	8.5 (≈ 11.6 µM)	26	35	–	–	11.5 (≈ 15.7 µM)	10.2 (≈ 14 µM)	8.5 (≈ 11.6 µM)	8.25 (≈ 11.3 µM)
O=C(CNC(=O)Nc1ccccc1F)N[C@@H](Cc1ccccc1)C(=O)NCC(=O)N[C@@H](Cc1ccccc1)C(=O)N1CCC[C@H]1C(=O)N1CCC(c2noc3cc(F)ccc23)CC1 ({NH(2-F-phenyl)-CO}-GFGFP-X1)	39	36	40	4.25 (≈ 4.93 µM)	39	35	4.75 (≈ 5.5 µM)	–	3.25 (≈ 3.77 µM)	34	40	–	–	5 (≈ 5.79 µM)	4.25 (≈ 4.93 µM)	5 (≈ 5.79 µM)	3.25 (≈ 3.77 µM)
CC(C)[C@H](NC(=O)CNC(=S)Nc1ccccc1F)C(=O)NCC(=O)N[C@H](C(=O)N1CCC[C@H]1C(=O)N1CCC(c2noc3cc(F)ccc23)CC1)C(C)C ({Thiocarbamoyl(N-2-FPh)}-GVGVP-X1)	35	35	36	6.75 (≈ 8.62 µM)	35	33	5.5 (≈ 7.03 µM)	–	4.75 (≈ 6.07 µM)	31	37	–	–	7.25 (≈ 9.26 µM)	6.25 (≈ 7.98 µM)	6.25 (≈ 7.98 µM)	5 (≈ 6.39 µM)
CC(C)[C@H](NC(=O)CNC(=O)Nc1ccccc1F)C(=O)NCC(=O)N[C@H](C(=O)N1CCC[C@H]1C(=O)N1CCN(c2cccc(Cl)c2Cl)CC1)C(C)C ({NH(2-F-phenyl)-CO}-GVGVP-{Piperazinyl(4-(2,3-Cl2Ph))})	32	32	34	7.5 (≈ 9.64 µM)	33	31	6.25 (≈ 8.04 µM)	–	5.5 (≈ 7.07 µM)	29	35	–	–	8.25 (≈ 10.6 µM)	7.25 (≈ 9.32 µM)	7.25 (≈ 9.32 µM)	6 (≈ 7.71 µM)
